In brackets after ≈: the same amount, converted by molar mass.
How the values were obtained:
Escherichia coli [1] = experiment: Antimicrobial activity against Escherichia coli JM109 after 18 hrs; assay type: functional; conditions: JM109, 18 h
Procedure, shortened: (§1)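 Broth microdilution. Bacteria grown overnight in trypticase soy broth at 37 °C with shaking, then regrown to mid-log phase. 10^6 CFU/mL mixed 1:1 with peptide (100 to 0.5 μg/mL) and incubated 18 h at 37 °C. MIC taken as the lowest concentration inhibiting growth by OD600. Untreated bacteria served as control. Three experiments, each in duplicate.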

Staphylococcus aureus = experiment: Antimicrobial activity against methicillin-resistant Staphylococcus aureus ATCC 33591 after 18 hrs; assay type: functional; conditions: ATCC 33591, 18 h
Procedure, shortened: (§2)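 Broth microdilution. A colony was grown overnight in trypticase soy broth at 37 °C with shaking, then regrown to mid-log phase. 10^6 CFU/mL inoculum was mixed 1:1 with peptide dilutions (100 to 0.5 μg/mL) and incubated 18 h at 37°C. Read at OD600; MIC is the lowest concentration inhibiting growth. Three experiments, each in duplicate.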

[2] = system: Staphylococcus epidermidis; experiment: Antimicrobial activity against methicillin-resistant Staphylococcus epidermidis RP62A after 18 hrs; assay type: functional; procedure, shortened: as §2
Enterococcus faecalis = experiment: Antimicrobial activity against vancomycin-resistant Enterococcus faecalis ATCC 700802 after 18 hrs; assay type: functional; conditions: ATCC 700802, 18 h; procedure, shortened: as §2
Klebsiella pneumoniae = experiment: Antimicrobial activity against Klebsiella pneumoniae ATCC 13383 after 18 hrs; assay type: functional; conditions: ATCC 13383, 18 h; procedure, shortened: as §1
[3] = Hemolytic activity in human RBC after 1 hr; assay type: ADME, cell-based, Erythrocyte; conditions: red blood cells (erythrocytes)
Procedure, shortened: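 Fresh human erythrocytes, PBS-washed (1000g, 10 min), as a 5% v/v suspension mixed 1:1 with two-fold compound dilutions. Incubated 1 h at 37 °C, then centrifuged. Supernatant hemoglobin read at 540 nm. PBS served as 0% lysis and 0.1% Triton X-100 as 100% lysis; % hemolysis computed relative to these.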

[4] = Selectivity ratio of HC50 for hemolytic activity in human RBC to MIC for methicillin-resistant Staphylococcus aureus ATCC 33591; assay type: toxicity; conditions: red blood cells (erythrocytes)
Escherichia coli [5] = experiment: Bactericidal activity against Escherichia coli assessed as time required for bacterial kill at 25 to 50 ug/ml by time kill assay; assay type: functional
Escherichia coli [6] = experiment: Bactericidal activity against Escherichia coli assessed as time required for bacterial kill at 12.5 ug/ml by time kill assay; assay type: functional

| SMILES | MIC (Escherichia coli [1]) | MIC (Staphylococcus aureus) | MIC [2] | MIC (Enterococcus faecalis) | MIC (Klebsiella pneumoniae) | HC50 at 1 h [3] | selectivity ratio [4] | Time (Escherichia coli [5]) | Time (Escherichia coli [6]) |
| --- | --- | --- | --- | --- | --- | --- | --- | --- | --- |
| CCCCCCCCCCCCCC(=O)N[C@@H](CCCCN)C(=O)NCCN(C(=O)CCc1ccccc1)[C@@H](CCCCN)C(N)=O | 6 to 12 µg/mL (≈ 9.11 to 18.2 µM) | 12 to 25 µg/mL (≈ 18.2 to 37.9 µM) | > 25 µg/mL | > 25 µg/mL | > 25 µg/mL | – | – | – | – |
| CCCCCCCCCC(=O)N[C@@H](CCCCN)C(=O)NCCN(C(=O)CCc1ccccc1)[C@@H](CCCCN)C(N)=O | > 25 µg/mL | > 25 µg/mL | > 25 µg/mL | > 25 µg/mL | > 25 µg/mL | – | – | – | – |
| CCCCCCCCCCCCCCCC(=O)N[C@@H](CCCCN)C(=O)NCCN(C(=O)CCc1ccccc1)[C@@H](CCCCN)C(=O)NCCN(C(=O)CCc1ccccc1)[C@@H](CCCCN)C(N)=O | 1.5 to 3 µg/mL (≈ 1.51 to 3.03 µM) | < 3 µg/mL | > 25 µg/mL | > 25 µg/mL | > 25 µg/mL | 31.2 µg/mL | 10.4 | – | – |
| CCCCCCCCCCCCCCCC(=O)N[C@@H](CCCCN)C(=O)NCCN(C(=O)CCCN)[C@@H](Cc1ccccc1)C(N)=O | 3 µg/mL (≈ 4.55 µM) | – | – | – | 3 µg/mL (≈ 4.55 µM) | 125 µg/mL | – | 60 min | 120 min |
| CCCCCCCC(=O)N[C@@H](CCCCN)C(=O)NCCN(C(=O)CCc1ccccc1)[C@@H](CCCCN)C(N)=O | > 25 µg/mL | > 25 µg/mL | > 25 µg/mL | > 25 µg/mL | > 25 µg/mL | – | – | – | – |
| CCCCCCCCCCCCCCCC(=O)N[C@@H](CCCCN)C(=O)NCCN(C(=O)CCc1ccccc1)[C@@H](CCCCN)C(N)=O | 1.5 to 3 µg/mL (≈ 2.18 to 4.37 µM) | 1.5 to 3 µg/mL (≈ 2.18 to 4.37 µM) | 3 to 6 µg/mL (≈ 4.37 to 8.73 µM) | 6 to 12 µg/mL (≈ 8.73 to 17.5 µM) | 6 to 12 µg/mL (≈ 8.73 to 17.5 µM) | 31.2 µg/mL | 10.4 | – | – |
| CCCCCCCCCCCCCCCC(=O)N[C@@H](CCCCN)C(=O)NCCN(C(=O)CCc1ccccc1)[C@@H](CCCCN)C(=O)NCCN(C(=O)CCc1ccccc1)[C@@H](CCCCN)C(=O)NCCN(C(=O)CCc1ccccc1)[C@@H](CCCCN)C(N)=O | 1.5 to 3 µg/mL (≈ 1.16 to 2.32 µM) | 1.5 to 3 µg/mL (≈ 1.16 to 2.32 µM) | 3 to 6 µg/mL (≈ 2.32 to 4.64 µM) | 6 to 12 µg/mL (≈ 4.64 to 9.27 µM) | > 25 µg/mL | 250 µg/mL | 83 | – | – |
| CCCCCC(=O)N[C@@H](CCCCN)C(=O)NCCN(C(=O)CCc1ccccc1)[C@@H](CCCCN)C(N)=O | > 25 µg/mL | > 25 µg/mL | > 25 µg/mL | > 25 µg/mL | > 25 µg/mL | – | – | – | – |
| CCCCCCCCCCCC(=O)N[C@@H](CCCCN)C(=O)NCCN(C(=O)CCc1ccccc1)[C@@H](CCCCN)C(N)=O | > 25 µg/mL | > 25 µg/mL | > 25 µg/mL | > 25 µg/mL | > 25 µg/mL | – | – | – | – |
| CCCCCCCCCCCCCCCC(=O)NCCN(C(=O)CCc1ccccc1)[C@@H](CCCCN)C(N)=O | > 25 µg/mL | 25 µg/mL (≈ 44.7 µM) | > 25 µg/mL | > 25 µg/mL | > 25 µg/mL | – | – | – | – |

Reference: ChEMBL document CHEMBL4270533, “Lipidated α/α-AA heterogeneous peptides as antimicrobial agents” (Eur J Med Chem, 2018)
